Compound activity (PubChem)
Hits are enriched below; roughly 2.1% of the tested compounds scored in any of these assays.
VIM-2 inh = blocks Pseudomonas aeruginosa VIM-2 metallo-beta-lactamase | 0.89% of 290,000 active | inhibition, % at 5.6 µM | purified VIM-2, nitrocefin hydrolysis, epi-absorbance fluorescence;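 active = inhibition above the mean of all tested compounds plus 3 SD, cutoff set per screening run, cut at about 7.5% in these data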;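 also: red hydrolysis product quenches plate fluorescence so inhibitors raise well fluorescence; 0% = enzyme with DMSO and 100% = DMSO without enzyme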
CRFBP-R2 agonist = agonists of human CRF-binding protein/CRF-R2 receptor complex | activation, % at 13.2 µM | 0.46% of 350,000 active | HEK293 CRF-R2/CRF-BP, calcium dye fluorescence (FLIPR); percent of saturating CRF peptide response | AID 588473;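 active = activation of at least 50%, plus an integration ratio under a set limit after plate pattern correction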;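 also: plate controls were neutral control wells without compound for no effect and CRF at EC100 for full effect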
IMP-1 inh = blocks Pseudomonas aeruginosa IMP-1 metallo-beta-lactamase | AID 1556 | inhibition, % at 5.6 µM | purified IMP-1, nitrocefin hydrolysis, epi-absorbance fluorescence | 0.45% of 290,000 active;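 active = inhibition above the mean plus 3 SD of all compounds in the same screening run, cut at about 4.5% in these data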;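 also: 0% = IMP-1 with DMSO and 100% = DMSO wells lacking enzyme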
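System: Purified IMP-1 | Read-out basis: Percent enzyme inhibition | Controls: IMP-1 with DMSO as 0%, enzyme-free DMSO as 100% | Replicates: One well per compound | Doses: 5.6 µM nominal single concentration | Detection: Epi-absorbance fluorescence, 480 nm excitation, 530 nm emission | Incubation: 25 °C, 15 min preincubation, 25 min reaction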
TRPN1 ag = agonists of zebrafish TRPN1 channel; 0.18% of 220,000 active; activation, % at 3 µM; HEK293 zebrafish TRPN1-YFP, Fluo-8 calcium fluorescence; 100% = response to 87 µM carbachol;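 active = activation above its plate's cutoff, the mean activation of test wells on that plate plus 3 SD, cut at about 19% in these data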;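 also: 0% = DMSO alone and 100% = 87 µM carbachol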
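Material: zebrafish TRPN1-YFP in HEK293 cells; Doses: single test compound dose, 3 µM nominal, 0.3% DMSO; Timing: dye loading 1 h at 37 °C, then 30 min room temperature; Technique: intracellular calcium fluorescence with Fluo-8; Benchmarks: high carbachol 87 µM, low DMSO alone.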
CRFBP-R2 block = CRF-BP/CRF-R2 complex antagonism; inhibition, % at 11.8 µM; 0.59% of 350,000 active; HEK293 CRF-R2/CRF-BP, CRF-induced calcium fluorescence;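 active = inhibition of the ligand-induced calcium signal above about 50% at the single tested concentration, limit read from the data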
TRPML3 agonist = human mucolipin-3 channel agonism | Q8TDD5 | HEK293 TRPML3-YFP, Fluo-8 calcium fluorescence; 100% = the carbachol control signal | activation, % at 3 µM | 0.29% of 220,000 active;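 active = activation above its plate's cutoff, the mean activation of the plate's test wells plus 3 SD, cut at about 12% in these data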;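 also: 0% = DMSO only wells and 100% = carbachol wells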
Target sequence (Q8TDD5 whole entry, looked up): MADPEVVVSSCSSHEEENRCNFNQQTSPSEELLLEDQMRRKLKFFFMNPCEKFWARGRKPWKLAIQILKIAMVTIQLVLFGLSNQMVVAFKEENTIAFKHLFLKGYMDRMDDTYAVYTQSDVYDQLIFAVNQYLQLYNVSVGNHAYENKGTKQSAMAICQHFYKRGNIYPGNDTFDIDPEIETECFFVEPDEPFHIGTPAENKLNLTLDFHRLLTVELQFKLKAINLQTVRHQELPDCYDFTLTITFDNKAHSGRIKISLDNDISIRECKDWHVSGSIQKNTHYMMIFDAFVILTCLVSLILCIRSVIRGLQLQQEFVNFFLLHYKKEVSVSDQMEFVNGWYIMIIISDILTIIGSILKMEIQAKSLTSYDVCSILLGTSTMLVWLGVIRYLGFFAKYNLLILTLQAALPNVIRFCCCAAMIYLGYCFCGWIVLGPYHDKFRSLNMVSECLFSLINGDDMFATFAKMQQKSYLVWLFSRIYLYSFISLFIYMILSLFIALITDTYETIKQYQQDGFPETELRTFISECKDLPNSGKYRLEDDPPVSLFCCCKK
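Material: TRPML3-YFP stable HEK293 cells | Dosing: One concentration, 3 µM nominal, 0.3% DMSO | Timing: 125 s total fluorescence read per well | Technique: Fluo-8 calcium dye fluorescence, ex 470-495, em 515-575 nm | Measure: Percent activation from peak-to-basal fluorescence ratio, scaled between DMSO and carbachol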
* marks the source's active call; other numbers are inactive results; / = no result given.

SMILES | VIM-2 inh | CRFBP-R2 agonist | IMP-1 inh | TRPN1 ag | CRFBP-R2 block | TRPML3 agonist
O=C(Nc1ccc(C(=O)N2CCN(c3ccccc3)CC2)cc1)C1=CSCCO1 | -1 | 1 | -3 | / | -6 | /
CC(=O)c1cccc(Nc2cc(C)nc3ccccc23)c1 | 0 | 1 | -3 | 2 | 10 | 1
O=[N+]([O-])c1ccc(O)c(-c2nn[nH]n2)c1 | -4 | 1 | -1 | 0 | -1 | 1
COc1ccc(Cl)cc1NC(=O)c1cc(C)no1 | -3 | -4 | -3 | / | 6 | /
O=C(CN1C(=O)NC2(CCCC2)C1=O)OCc1ccc(Cl)cc1Cl | / | -2 | / | / | 0 | /
COc1ccc(NC(=O)CN2CCC3(O)CCCCC3C2c2cc(OC)ccc2OC)cc1 (centres undefined) | -3 | -1 | 4 | 2 | 51* | 1
CCCNS(=O)(=O)c1cccc(C(=O)NC2CCCc3ccccc32)c1 (centres undefined) | -3 | -1 | -3 | -1 | 52* | -1
CC(Oc1cc2oc(=O)c3c(c2cc1Cl)CCCC3)C(=O)NCc1ccccn1 (centres undefined) | 6 | -1 | -5 | / | -12 | /
O=S(=O)(c1cccc2nsnc12)N1CCNCC1 | -4 | 1 | -1 | / | 2 | /
Cc1ccc2nc(C)c3c(c2c1)SCC3 | 0 | 0 | -3 | 0 | 24 | 0
Cc1csc(N=Nc2ccc(N(C)C)cc2)[n+]1[O-] | / | -3 | / | / | 3 | /
S=c1[nH]nc(-c2ccc(Br)cc2)n1Cc1ccco1 | 2 | 0 | -3 | 0 | 21 | -1
CC(=O)Nc1ccc([N+](=O)[O-])cn1 | -3 | 2 | -2 | 1 | -6 | 0
CCN1C(=O)C(=O)N(CC(=O)c2[nH]c(C)c(C(C)=O)c2C)C1=O | / | 1 | / | / | -9 | /
CN(C)c1ncc(CN2CCC(C(=O)Nc3ccc(-n4cccn4)cc3)CC2)s1 | -2 | 0 | -1 | / | -3 | /
CCCc1cc(=O)oc2cc(C)c(CN3CCCC3)c(O)c12 | 4 | 2 | 7.7* | 1 | 3 | 1
CN1CCN(CC(=O)Nc2c(C(=O)c3ccccc3)oc3ccccc23)CC1 | 10* | 0 | -2 | / | 4 | /
CCS(=O)(=O)N1CCC(C(=O)N2CCOCC2)CC1 | 1 | -3 | -7 | 2 | 10 | 1
O=C1C(Cl)=C(Nc2ccc3cn[nH]c3c2)C(=O)c2ccccc21 | 5 | -4 | -3 | -2 | 95* | -1
Cc1cccc(NC(=O)c2cc(S(=O)(=O)c3ccccc3)ccc2Cl)c1 | 0 | 1 | -2 | -1 | 62* | -1
Cc1ccc2c(CC(=O)NCC(=O)Nc3c(C)cccc3C)coc2c1 | / | 0 | / | / | 50* | /
CC(=O)Nc1ccc(OCC(O)CN2C(C)(C)CC(O)CC2(C)C)cc1 (centres undefined) | -2 | -2 | -2 | 2 | 53* | 1
COc1ccc(C(=O)NNC(=S)NC(=O)c2ccc(OC)cc2)cc1 | -1 | 51* | 1 | / | 10 | /
COc1ccc(C(N)c2nccc3cc(OC)c(OC)cc23)cc1OC (centres undefined) | 7.8* | 3 | 2 | / | 15 | /
Cc1ccc(-c2sc(-c3ccccc3)nc2CC(=O)Nc2ccccc2F)cc1 | -5 | 128* | -2 | 2 | -195 | 1
SMILES | VIM-2 inh | CRFBP-R2 agonist | IMP-1 inh | TRPN1 ag | CRFBP-R2 block | TRPML3 agonist
Cc1ccc(OC(=O)c2cccc(S(=O)(=O)N3CCN(C)CC3)c2)c(Br)c1 | 0 | 1 | 0 | / | -6 | /
CCNc1nc(NC(C)(C)C)nc(Oc2ccc(=O)n(-c3ccccc3)n2)n1 | -3 | 0 | -4 | 1 | -21 | 1
Cc1ccc(S(=O)(=O)NN=Cc2c(O)ccc3ccccc23)cc1 | / | -1 | / | / | 56* | /
COc1ccc(-n2c(O)c(C=NC3CC3)c(=O)[nH]c2=O)cc1 | -2 | 0 | -1 | 1 | -1 | 1
CCCn1nc(C(=O)Nc2ccc(S(=O)(=O)Nc3nccs3)cc2)c2ccccc2c1=O | -1 | 3 | -2 | 0 | -10 | 0
Cc1c(N2C(=O)C3C4C=CC(C5CC45)C3C2=O)c(=O)n(-c2ccccc2)n1C (centres undefined) | -2 | -1 | -2 | 1 | 115* | 1
COc1ccc(N2CCN(c3ccc(C(=O)O)cc3[N+](=O)[O-])CC2)cc1 | 0 | -1 | -1 | / | 11 | /
Cc1cc(NCCN2CCOCC2)n2nc(C)c(-c3ccc(Cl)cc3)c2n1 | -2 | 1 | -5 | 1 | -13 | 0
CC[C@H]1OC(=O)[C@H](C)[C@@H](O[C@H]2C[C@@](C)(OC)[C@@H](O)[C@H](C)O2)[C@H](C)[C@@H](O[C@@H]2O[C@H](C)C[C@H](N(C)C)[C@H]2O)[C@](C)(O)C[C@@H](C)C(=NOCOCCOC)[C@H](C)[C@@H](O)[C@]1(C)O | -2 | 2 | -1 | / | -25 | /
C/C(=C1/C(=O)N(c2ccc([N+](=O)[O-])cc2)N=C1c1ccccc1)N(C)C | -1 | / | -3 | 31* | / | 3
CC(C)Oc1ccc(C(=O)NCCCNC(=O)c2cccnc2)cc1 | -2 | -6 | -3 | / | -2 | /
CCc1[nH]nc2c1C1(CCN(C(=O)c3ccccc3)CC1)C(C#N)=C(N)O2 | 11* | 0 | -9 | 3 | -3 | 0
Cc1ccc(C)c(S(=O)(=O)N(C)c2ccc(OC(=O)C3CCN(C(=O)Nc4ccccc4)CC3)cc2)c1 | / | 2 | / | / | 3 | /
CC(=O)c1cnc2nc(SCc3ccc(Cl)cc3)nn2c1C | -1 | 0 | 0 | / | 12 | /
Cc1c(O)cc2c(c1O)C(=O)CC(c1ccccc1)O2 (centres undefined) | / | 105* | / | / | -38 | /
COc1ccc(Nc2cc(C)c3c(O)cccc3n2)cc1 | 8.8* | 3 | -1 | 2 | -5 | 1
CCCSc1sc(C(=O)OC)c(-c2cccs2)c1C#N | 0 | -1 | -1 | -2 | 12 | -1
Cc1c(OC(C)C(=O)N[C@H](C(=O)O)c2ccccc2)ccc2c3c(c(=O)oc12)CCCC3 (some centres undefined) | 7.8* | 1 | -4 | / | 1 | /
Cc1noc(NS(=O)(=O)c2ccc(N/C=C\C(=O)c3cccc4ccccc34)cc2)c1C | -2 | -4 | -2 | 0 | 56* | 1
CCC(=O)Nc1nc2ccc(NC(C)=O)cc2s1 | -2 | 1 | 6.2* | -1 | -4 | 0
CSc1c(C#N)sc(=S)n1-c1ccc(C)cc1 | 1 | 2 | -1 | -2 | 56* | -1
Cc1nc(SCC(=O)NCc2ccco2)c2c3c(sc2n1)CCCC3 | 1 | -2 | -4 | -1 | 6 | -1
COc1ccc(CCNC(=O)C(CCC(N)=O)NS(=O)(=O)c2ccc(Cl)cc2)cc1OC (centres undefined) | 2 | 1 | -1 | / | 6 | /
COc1cccc(/C(O)=C/c2nc3ccc(C(=O)NCCc4ccc(Cl)cc4)cc3[nH]c2=O)c1 | -2 | 140* | -4 | 1 | -244 | 1
CCOc1ccc(/C=C2\SC(=S)N(NS(=O)(=O)c3ccc(C)cc3)C2=O)cc1OC | -4 | 1 | -4 | 2 | 51* | 1
